This note sets out measurements from ChEMBL document CHEMBL1126988, “Quinolone antibacterials containing the new 7-[3-(1-aminoethyl)-1- pyrrolidinyl] side chain: the effects of the 1-aminoethyl moiety and its stereochemical configurations on potency and in vivo efficacy” (J Med Chem, 1993).

The subject of assay [1] is Staphylococcus aureus. Nature of the assay: Minimum inhibitory concentration was evaluated in vitro against Staphylococcus aureus H 228. The assay is classed as functional. A digest of the protocol:
(§1)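 Standard microtitration broth assay against a panel of 10 Gram-positive and Gram-negative organisms. MIC read in µg/mL and averaged over multiple experiments.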

In assay [2] the test system is Escherichia coli. Nature of the assay: Antibacterial activity in vitro against Escherichia coli Vogel. The class given is functional. In short, it runs like this:
as §1

In assay [3] the test system is Pseudomonas aeruginosa. The assay can be described thus: Minimum inhibitory concentration was evaluated in vitro against Pseudomonas aeruginosa UI-18. The class given is functional. A digest of the protocol: as §1
Assay [4] relates to Klebsiella pneumoniae. Nature of the assay: Minimum inhibitory concentration was evaluated in vitro against Klebsiella pneumoniae MGH2. The class given is functional. A digest of the protocol: as §1
The subject of assay [5] is Streptococcus pyogenes. Nature of the assay: Antibacterial activity measured as mouse protection against Streptococcus pyogenes C 203 after subcutaneous administration. The class given is functional. The settings on record: for ED50: Streptococcus pyogenes, C 203, sc, read-out: PD50.
Assay [6] has as its system Enterobacter cloacae. Nature of the assay: Minimum inhibitory concentration in vitro against Enterobacter cloacae MA 2646. The class given is functional.
Assay [7] has as its system Streptococcus pyogenes. The assay can be described thus: Minimum inhibitory concentration was evaluated in vitro against Streptococcus pyogenes C 203. The class given is functional. A digest of the protocol:
as §1

Assay [8] concerns Streptococcus pyogenes. The assay can be described thus: Compounds were evaluated in vivo for antibacterial activity for mouse protection against Streptococcus pyogenes C 203 after oral administration. The assay is classed as functional. The settings on record: for ED50: Streptococcus pyogenes, C 203, po, read-out: PD50.
For assay [9], the system named is Enterococcus faecalis. The assay can be described thus: Minimum inhibitory concentration was evaluated in vitro against Enterococcus faecalis MGH-2. The class given is functional. In short, it runs like this:
as §1

In assay [10] the test system is Providencia rettgeri. Nature of the assay: Minimum inhibitory concentration was evaluated in vitro against Providencia rettgeri M1771. The class given is functional. A digest of the protocol: as §1
For assay [11], the system named is Staphylococcus aureus. The assay can be described thus: Minimum inhibitory concentration was evaluated in vitro against Staphylococcus aureus UC 76. The assay is classed as functional. A digest of the protocol: as §1
In assay [12] the test system is Streptococcus pneumoniae. Nature of the assay: Minimum inhibitory concentration was evaluated in vitro against Streptococcus pneumoniae SV-1. The assay is classed as functional. In short, it runs like this: as §1
For assay [13], the target named is DNA gyrase (Escherichia coli, UniProt P0AES4+P0AES6). The assay can be described thus: Inhibition against DNA gyrase. The assay is classed as protein-complex assay.
Assay [14] deals with Escherichia coli. The assay can be described thus: Antibacterial activity against Escherichia coli Vogel after subcutaneous administration in mouse. The assay is classed as functional. The settings on record: Escherichia coli, sc; read-out: PD50.
The species entered for assay [15] is Mus musculus. Nature of the assay: Compounds were evaluated for phototoxicity no-effect dose in mouse. The assay is classed as functional. A digest of the protocol:
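Depilated female CD-1 mice, five per dose plus controls. Animals are dosed orally and then exposed daily to UV-A (320–400 nm) for 3 h, for up to 4 days or until a definite positive response. Redness or erythema relative to controls, read 24 h after irradiation, counts as positive. Reported as the highest dose with no effect (mg/kg).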

Assay [16] can be described thus: Clonogenic cytotoxicity against hamster V-79 cells. The class given is functional, Cricetulus griseus, V79. A digest of the protocol: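 Chinese hamster V-79 cells grown overnight, then drug-treated for 3 h at 37 °C. Medium is replaced with fresh medium and cells are incubated 5 days to allow colony formation. IC50 (µg/mL) is the concentration inhibiting colony formation by 50% relative to control.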

Assay [17] relates to Escherichia coli. The assay can be described thus: Antibacterial activity against Escherichia coli Vogel after oral administration in mouse. The assay is classed as functional. Particulars: Escherichia coli, po; read-out: PD50.
[18] abbreviates: Staphylococcus aureus, read-out: MIC.
Setting [19] is: Escherichia coli, read-out: MIC.
Setting [20] is: Pseudomonas aeruginosa, read-out: MIC.
The mark [21] stands for this setting: Klebsiella pneumoniae, read-out: MIC.
The mark [22] stands for this setting: Enterobacter cloacae, read-out: MIC.
Setting [23] is: Streptococcus pyogenes, read-out: MIC.
The mark [24] stands for this setting: Enterococcus faecalis, read-out: MIC.
Setting [25] is: Providencia rettgeri, read-out: MIC.
Setting [26] is: Streptococcus pneumoniae, read-out: MIC.

Values after ≈ are worked out from the molar mass of the structure shown. Bounds are passed on as bounds.

`C[C@@H](N)[C@@H]1CCN(c2nc3c(cc2F)c(=O)c(C(=O)O)cn3C2CC2)C1`: the MIC (in general, the lowest concentration found to suppress growth) in [1] (setting [18]) turned out to be 0.05 µg/mL (≈ 0.139 µM); in assay [2] (setting [19]), 0.05 µg/mL (≈ 0.139 µM); in [3] (setting [20]) it was 0.8 µg/mL (≈ 2.22 µM); in [4] (setting [21]), 0.1 µg/mL (≈ 0.277 µM); in [6] (setting [22]), 0.05 µg/mL (≈ 0.139 µM); in assay [7] (setting [23]) it was 0.013 µg/mL (≈ 0.0361 µM). The MIC in assay [9] (setting [24]) came out at 0.05 µg/mL (≈ 0.139 µM); in [10] (setting [25]), 0.4 µg/mL (≈ 1.11 µM); in assay [11] (setting [18]), 6 ng/mL (≈ 0.0166 µM); in [12] (setting [26]), 0.006 µg/mL (≈ 0.0166 µM). The values for the ED50 in assay [5] and in [8] were 2 mg/kg and 14 mg/kg, respectively. Besides, the IC50 (commonly the midpoint of a concentration-inhibition curve) in assay [13] was 2080 nM.

In the case of `C[C@@H](N)[C@H]1CCN(c2cc3c(cc2F)c(=O)c(C(=O)O)cn3C2CC2)C1`, the MIC in assay [1] was 0.4 µg/mL (≈ 1.11 µM); in [2] it was 0.2 µg/mL (≈ 0.556 µM); in assay [3] it was 1.6 µg/mL (≈ 4.45 µM); in assay [4] it was 0.4 µg/mL (≈ 1.11 µM); in assay [6], 0.2 µg/mL (≈ 0.556 µM); in assay [7], 0.1 µg/mL (≈ 0.278 µM). Moreover, the MIC is 0.2 µg/mL (≈ 0.556 µM) in [9], 0.8 µg/mL (≈ 2.23 µM) in [10], 50 ng/mL (≈ 0.139 µM) in assay [11] and 0.1 µg/mL (≈ 0.278 µM) in assay [12]. For the same compound, the PD50 is 3 mg/kg in [5] and over 100 mg/kg in [8]. For the same compound, the half-inhibitory concentration (IC50) in assay [13] is 20900 nM.

As for `CN[C@H](C)[C@H]1CCN(c2c(F)c(N)c3c(=O)c(C(=O)O)cn(C4CC4)c3c2F)C1` (mixture of isomers), the ED50 was 0.4 mg/kg in assay [14] and 3 mg/kg in [17]. Besides, the MIC in [1] is 0.003 µg/mL; in assay [2] it was 0.025 µg/mL; in assay [3], 0.8 µg/mL; in [4] it was 0.05 µg/mL; in [6], 0.025 µg/mL; in assay [7] it was 0.003 µg/mL. Moreover, the MIC stood at 0.013 µg/mL in assay [9], 0.1 µg/mL in assay [10], 3 ng/mL in [11] and 0.003 µg/mL in assay [12]. This compound also came in with a Dose in assay [15] of under 30 mg/kg. This compound displayed a Cytotoxicity in assay [16] of 17 µg/mL. For the same compound, the PD50 in assay [5] stood at 0.3 mg/kg; in assay [8], 0.6 mg/kg.

On to `NCC1CCN(c2nc3c(cc2F)c(=O)c(C(=O)O)cn3C2CC2)C1` (configuration not stated), for which the ED50 in [14] amounted to 1 mg/kg; in assay [5], 4 mg/kg; in [8], 39 mg/kg; in [17], 17 mg/kg. Moreover, the MIC in assay [1] (setting [18]) came to 0.1 µg/mL (≈ 0.289 µM); in [2] (setting [19]), 0.05 µg/mL (≈ 0.144 µM); in assay [3] (setting [20]), 0.2 µg/mL (≈ 0.577 µM); in [4] (setting [21]) it was 0.1 µg/mL (≈ 0.289 µM); in assay [6] (setting [22]) it was 0.1 µg/mL (≈ 0.289 µM); in assay [7] (setting [23]), 0.025 µg/mL (≈ 0.0722 µM). In addition, the MIC in assay [9] (setting [24]) stood at 0.025 µg/mL (≈ 0.0722 µM); in [10] (setting [25]) it was 0.4 µg/mL (≈ 1.15 µM); in [11] (setting [18]), 3 ng/mL (≈ 0.00866 µM); in assay [12] (setting [26]) it was 0.1 µg/mL (≈ 0.289 µM). Besides, in assay [13], the IC50 was 2170 nM.

Take `CCN[C@H](C)[C@H]1CCN(c2c(F)cc3c(=O)c(C(=O)O)cn(C4CC4)c3c2C(F)(F)F)C1` (racemic): the ED50 in assay [14] amounted to 3 mg/kg; in assay [5] it was 0.5 mg/kg; in assay [8], 0.7 mg/kg; in assay [17] it was 5 mg/kg. The minimal inhibitory concentration (MIC) turned out to be 0.05 µg/mL (≈ 0.11 µM) in assay [1] (setting [18]); 0.8 µg/mL (≈ 1.76 µM) in [2] (setting [19]); 6.3 µg/mL (≈ 13.8 µM) in [3] (setting [20]); 1.6 µg/mL (≈ 3.51 µM) in assay [4] (setting [21]); 0.4 µg/mL (≈ 0.878 µM) in [6] (setting [22]); 0.025 µg/mL (≈ 0.0549 µM) in [7] (setting [23]). The MIC in assay [9] (setting [24]) was 0.1 µg/mL (≈ 0.22 µM); in [10] (setting [25]), 1.6 µg/mL (≈ 3.51 µM); in assay [11] (setting [18]), 13 ng/mL (≈ 0.0285 µM); in [12] (setting [26]), 0.013 µg/mL (≈ 0.0285 µM). In [13], this compound gave an IC50 of 1930 nM.

`CC1(CN)CCN(c2nc3c(cc2F)c(=O)c(C(=O)O)cn3C2CC2)C1` (configuration not stated): the ED50 stood at 2 mg/kg in assay [14], 2 mg/kg in assay [5], 6 mg/kg in assay [8] and 10 mg/kg in assay [17]. Further, the minimum inhibitory concentration (MIC) in assay [1] (setting [18]) is 0.025 µg/mL (≈ 0.0694 µM); in [2] (setting [19]), 0.2 µg/mL (≈ 0.555 µM); in assay [3] (setting [20]), 0.8 µg/mL (≈ 2.22 µM); in assay [4] (setting [21]), 0.1 µg/mL (≈ 0.277 µM); in assay [6] (setting [22]), 0.1 µg/mL (≈ 0.277 µM); in assay [7] (setting [23]), 0.05 µg/mL (≈ 0.139 µM). Moreover, the MIC in [9] (setting [24]) was determined as 0.05 µg/mL (≈ 0.139 µM); in assay [10] (setting [25]), 0.4 µg/mL (≈ 1.11 µM); in assay [11] (setting [18]), 6 ng/mL (≈ 0.0166 µM); in [12] (setting [26]), 0.025 µg/mL (≈ 0.0694 µM). This compound also gave an IC50 in assay [13] of 13900 nM.

Regarding `NCC1CCN(c2cc3c(cc2F)c(=O)c(C(=O)O)cn3C2CC2)C1` (configuration not stated), the ED50 in assay [14] was 2 mg/kg; in [5] it was 4 mg/kg; in [8], over 100 mg/kg; in [17], over 100 mg/kg. The MIC in [1] (setting [18]) turned out to be 0.05 µg/mL (≈ 0.145 µM); in assay [2] (setting [19]), 0.05 µg/mL (≈ 0.145 µM); in assay [3] (setting [20]), 0.8 µg/mL (≈ 2.32 µM); in assay [4] (setting [21]), 0.1 µg/mL (≈ 0.29 µM); in assay [6] (setting [22]) it was 0.1 µg/mL (≈ 0.29 µM); in assay [7] (setting [23]), 0.013 µg/mL (≈ 0.0376 µM). Also, the MIC was determined as 0.05 µg/mL (≈ 0.145 µM) in assay [9] (setting [24]), 0.2 µg/mL (≈ 0.579 µM) in [10] (setting [25]), 6 ng/mL (≈ 0.0174 µM) in assay [11] (setting [18]) and 0.013 µg/mL (≈ 0.0376 µM) in assay [12] (setting [26]). In [13], the IC50 was 1450 nM.
